Data from ChEMBL document CHEMBL5154720, “In silico screening-based discovery of novel covalent inhibitors of the SARS-CoV-2 3CL protease” (Eur J Med Chem, 2022).
pIC50: −log10 of the molar value.

Legend:
[1] = target: Replicase polyprotein 1ab (Severe acute respiratory syndrome coronavirus 2) (UniProt P0DTD1); assay: Inhibition of SARS-CoV-2 3CL protease using MCA-AVLQSGFR-Lys(Dnp)-Lys-NH2 fluorogenic peptide as substrate incubated for 30 mins at 50 uM and measured by FRET assay relative to control
Outline: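 Recombinant SUMO-tag-cleaved 3CLpro (E. coli BL21(DE3), Ni-NTA, Q-Sepharose, size exclusion), 50 nM final, preincubated 30 min with compound in 50 mM Tris pH 7.3, 1 mM EDTA; reaction started with 20 μM final FRET substrate. Fluorescence 320/405 nm read every 30 s for 5 min; initial velocity relative to DMSO control. Mean ± SD of three independent experiments.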

[2] = target: Replicase polyprotein 1ab (Severe acute respiratory syndrome coronavirus 2, UniProt P0DTD1); assay: Inhibition of SARS-CoV-2 3CL protease using MCA-AVLQSGFR-Lys(Dnp)-Lys-NH2 fluorogenic peptide as substrate incubated for 30 mins and measured by FRET assay

SMILES | inhibition [1] [%] | pIC50 [2]
NC(=O)CN1C(=O)C(O)(CC(=O)/C=C\c2ccc3c(c2)OCO3)c2ccccc21 (stereo unspecified) | 55.2 | 4.44
O=C(CC1C(=O)NCCN1C(=O)CCl)Nc1cccc(Cl)c1 (stereo unspecified) | 87.6 | 5.07
NS(=O)(=O)c1ccc(NC(=O)C(=O)c2ccc[nH]2)cc1 | 31.4 | 
CN(C(=O)CN1CC(C=O)c2ccccc21)c1ccccc1 (stereo unspecified) | 32.6 | 
O=C(/C=C/c1cn(CC(O)CN2CCOCC2)c2ccccc12)c1cccs1 (stereo unspecified) | 22.3 | 
CC1=C(C#N)C(=O)N(CCCO)C(=O)/C1=N\Nc1ccc(Br)cc1C(=O)O | 65.5 | 4.72
Cc1cccc(C)c1NC(=O)CSc1nc2c(cc1C#N)C(=O)CCC2 | 15.2 | 
Cn1c(CN2CCC(C(N)=O)CC2)c(C#N)c2ccccc21 | 24.1 | 
